Laboratory results published in the EternaBench riboswitch data.

Tested on: MS2 coat protein
Experiment: apparent Kd, MS2 coat protein; higher = weaker binding; RNA-MaP array; FMN 200 µM where present
In short: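 On Illumina sequencing-chip clusters, designs were transcribed by stalled E. coli RNA polymerase and titrated with SNAP-549-labelled MS2 coat protein (0.7 or 1.5 nM, doubling to 3 µM), without and then with constant ligand, in 100 mM Tris-HCl pH 7.5, 80 mM KCl, 4 mM MgCl2, BSA, DTT, yeast tRNA and Tween-20. Apparent Kd is the median of filtered per-cluster curve fits to green signal normalised to red-channel RNA signal and control-cluster median Fmax.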

[1] = designed as: ON switch for flavin mononucleotide, no ligand
[2] = ligand present: flavin mononucleotide, designed as: ON switch for flavin mononucleotide
[3] = designed as: OFF switch for flavin mononucleotide, no ligand
[4] = ligand present: flavin mononucleotide, designed as: OFF switch for flavin mononucleotide

GGAGCUCACAUUAACAUGAGGAUCACCCAUGUCUCUUGACAUGAGGAUAUGGAUCCUAAUUGGAUCCAGAAGGCAUGGAGCUCC
apparent Kd [1]: 1.65 µM | apparent Kd [2]: 0.108 µM

GGAGCUCAGAUUAACAUGAGGAUCACCCAUGUCUUUUGACAUGAGGAUAUGGAUCCUAAUUGGAUCCAGAAGGCAUGGAGCUCC
apparent Kd [1]: 1.59 µM | apparent Kd [2]: 0.126 µM

GGAGUACAUGAGGAUCACCCAUGUUGGAACAAAGUAGGAUAUGUACAAUAUUAAAUAAAAACAGAAGGACUAAGAA
apparent Kd [1]: 0.0474 µM | apparent Kd [2]: 0.0308 µM

GGAUAACAUGAGGAUCACCCAUGUACAUGGGUACAAGGAUAUGUAAAAUAAAACAAACAAACAGAAGGUGUAAAAA
apparent Kd [1]: 0.708 µM | apparent Kd [2]: 1.45 µM

GGAUAGGACAGAGGAUAUACCGAUAGGAUCUACUAUCGAAGAAUCCUCACAUGAGGAUCACCCAUGUAGAAGGCUGUCCUAUCG
apparent Kd [3]: 0.0403 µM | apparent Kd [4]: 0.646 µM

GGAUAGGACAGAGGAUAUACCGAUAGGAUCUACUAUCGAAUAAUCCUCACAUGAGGAUCACCCAUGUAGAAGGCUGUCCUAUCG
apparent Kd [3]: 0.0213 µM | apparent Kd [4]: 0.143 µM

GGAUAGGACAGAGGAUAUACGUGCUAGAGAUACUAGCAAAAUAUCCUCACAUGAGGAUCACCCAUGUAGAAGGCUGUCCUAUCG
apparent Kd [3]: 0.0181 µM | apparent Kd [4]: 0.079 µM

GGAUAGGACAGAGGAUAUACGUGCUAGAGAUACUAGCAAGAUUUCCUCACAUGAGGAUCACCCAUGUAGAAGGCUGUCCUAUCG
apparent Kd [3]: 0.0132 µM | apparent Kd [4]: 0.348 µM

GGAUAGGACAGAGGAUAUACGUGCUAGUGAUACUAGCAAAAUUUCCUCACAUGAGGAUCACCCAUGUAGAAGGCUGUCCUAUCG
apparent Kd [3]: 0.0155 µM | apparent Kd [4]: 0.453 µM

GGAUAGGUCAGAGGAUAUACGUGCUAGAGAUACUAGCAAAAUUUCCUCACAUGAGGAUCACCCAUGUAGAAGGCUGUCCUAUCG
apparent Kd [3]: 0.0124 µM | apparent Kd [4]: 0.278 µM

GGAUCCAACACAGGAUAUGCUGGACCUUGUCCAGCAGAAGGGUGAAGAACAUGAGGAUCACCCAUGUGGAUCCAUAUAUUUAAU
apparent Kd [1]: 0.24 µM | apparent Kd [2]: 0.0146 µM

GGAUCCAACACAGGAUAUGCUGGACUUUGUCCAGCAGAAGGGUGAAGAACAUGAGGAUCACCCAUGUGGAUCCAUAUAUUUUAU
apparent Kd [1]: 0.262 µM | apparent Kd [2]: 0.0165 µM

GGAUCCGCUUCCGCCACAUGAGGAUCACCCAUGUGUAUGAACAGAAGGGCGACCUCAAAGAGGGCGCAGGAUAUGUACUCGUAC
apparent Kd [1]: 0.0783 µM | apparent Kd [2]: 0.0486 µM

GGAUCGCAAGAAGAUCCAAUACGAACAUGAGGAUCACCCAUGUAGGAUAUGCUAGAAGAAGAGUAGCAGAAGGACAUGUGCCUU
apparent Kd [3]: 0.00979 µM | apparent Kd [4]: 0.0427 µM

GGAUCGUAUGUCAGGAUAUGCCACUGGAUACAGUGGUAGAAGGGACAUGAGGAUCACCCAUGUCCUACCGAUCC
apparent Kd [3]: 0.0125 µM | apparent Kd [4]: 0.0144 µM

GGAUCUUGGGUCAGGAUAUGCUGGUAUUUUUGCCAGCAGAAGGGACAUGAGGAUCACCCAUGUUCUUGGUUUUG
apparent Kd [3]: 0.0106 µM | apparent Kd [4]: 0.0139 µM

GGAUGACAAAGUCAUCCAAUACGAACAUGAGGAUCACCCAUGUAGGAUAUGCAACACAAAGUGUUGCAGAAGGACAUGUGUCUU
apparent Kd [3]: 0.0304 µM | apparent Kd [4]: 0.136 µM

GGAUGACAAAGUCAUCCAAUUCGAACAUGAGGAUCACCCAUGUAGGAUAUGCUACUCAAAGAGUAGCAGAAGGACAUGUGCUUU
apparent Kd [3]: 0.0377 µM | apparent Kd [4]: 0.167 µM

GGAUGACAAAGUCAUCCAAUUCGAACAUGAGGAUCACCCAUGUAGGAUAUGGUACUCAAAGAGUACCAGAAGGACAUGUGCUUU
apparent Kd [3]: 0.0381 µM | apparent Kd [4]: 0.145 µM

GGAUGACAAAGUCAUCCAUAACGAACAUGAGGAUCACCCAUGUAGGAUAUGCUACUCAAAGAGUAGCAGAAGGACAUGUGUCUU
apparent Kd [3]: 0.0339 µM | apparent Kd [4]: 0.158 µM

GGAUGACAAAGUCAUCCCUGACGAACAUGAGGAUCACCCAUGUAGGAUAUGCUACUCAAAGAGUAGCAGAAGGACAUGUGUCUU
apparent Kd [3]: 0.0312 µM | apparent Kd [4]: 0.15 µM

GGAUGACAAAGUCAUCCUAUUCGAACAUGAGGAUCACCCAUGUAGGAUAUGCAACUCAAAGAGUUGCAGAAGGACAUGUGCUUU
apparent Kd [3]: 0.0347 µM | apparent Kd [4]: 0.166 µM

GGAUGUGUGUAAGGAUAUGCAUCACUGAGAAAUUUAGUGAGGAAGAUCACAUGAGGAUCACCCAUGUAGAAGGUACACACGUGG
apparent Kd [3]: 0.0108 µM | apparent Kd [4]: 0.0527 µM

GGAUUACAUGAGGAUCACCCAUGUGAGGAUAUCGAUGUCCUCAAUGGAGUGCGGGACUCGAGAAGGCACUUGGA
apparent Kd [3]: 0.338 µM | apparent Kd [4]: 0.168 µM

GGAUUACAUGAGGAUCACCCAUGUGAGGAUAUCGAUGUCCUGUCUUUCGUGCGGGACUCGAGAAGGCACUUGGA
apparent Kd [3]: 0.0452 µM | apparent Kd [4]: 0.141 µM

GGCAUAAACGAGGAUAUCGUUACGGAAACGUAACGAGAAGGUGUAACAUGAGGAUCACCCAUGUUCCUCAAGCC
apparent Kd [3]: 0.0305 µM | apparent Kd [4]: 0.033 µM

GGCCCACAUGAGGAUCACCCAUGUGAGGAUAUGUUAGUUUCGGCGAAAGCCGAAAUUAACAGAAGGCACAGGCC
apparent Kd [3]: 0.0117 µM | apparent Kd [4]: 0.0136 µM

GGCCUGUUAGGAUAUUAGUAGUAGUCAGAAUAGACUAUUACUGAGAAGGGACAUGAGGAUCACCCAUGUUGGCC
apparent Kd [3]: 0.0175 µM | apparent Kd [4]: 0.0199 µM

GGCGCCCGGGCGGAGUCCCACACACAUGAGGAUCACCCAUGUAGAAGGCGCUGCCGCAAGGUCAGCGAGGAUAUACAUUAAGGA
apparent Kd [3]: 0.0148 µM | apparent Kd [4]: 0.0458 µM

GGCGGAGACGUUAACAUGAGGAUCACCCAUGUCGAAGGAGAUGAGGAUAUCGUAUACGAUGUAUAUGAGAAGGCAUGGUCUGCC
apparent Kd [1]: 0.0328 µM | apparent Kd [2]: 0.0113 µM

GGCGGCGCGGGCCACCGCAGAACCAGAAGGACAUGAGGAUCACCCAUGUAACAAAACAGGGCGGUGUAGGAUAUGGCAGACCCG
apparent Kd [3]: 0.0145 µM | apparent Kd [4]: 0.0297 µM

GGCGGGAAUGAGAAGGGUCACAUGAGGAUCACCCAUGUGCUCUUCGCCGUGACAGGAUAUCAUCGCCGCCAGGUUAGAUUUUUG
apparent Kd [3]: 0.00783 µM | apparent Kd [4]: 0.0309 µM

GGCUAGUCAGGAUAUACGAACAUGUCAAAAGACGUGAAGGGACAUGAGGAUCACCCAUGUAGAAGGGACUAGCA
apparent Kd [3]: 0.028 µM | apparent Kd [4]: 0.158 µM

GGCUAGUCAGGAUAUACGAACAUGUCAAAAGACGUGAAGGGACAUGAGGAUCACCCAUGUAGAAGGGACUAGCG
apparent Kd [3]: 0.0295 µM | apparent Kd [4]: 0.141 µM

GGCUAGUGAGGAUAUACGUGCACUCCUCAGUCGCCAGUCGGACAUGAGGAUCACCCAUGUAGAAGGUAUCGGCA
apparent Kd [3]: 0.0278 µM | apparent Kd [4]: 0.0302 µM

GGCUGUCUCGCAGGAUAUGCUGAUCAGAAACUAGCAGAAGGGUGAUCCAGUCGAGGUUUGACAUGAGGAUCACCCAUGUGGAGU
apparent Kd [1]: 0.0294 µM | apparent Kd [2]: 0.0558 µM

GGGAAGUAAGGAUAUGCUGCUCGUCACUUGCGUGAUGAGUAGCAGAAGGUACAUGAGGAUCACCCAUGUAAAGA
apparent Kd [3]: 0.0297 µM | apparent Kd [4]: 0.0269 µM

GGGAGUGGAGGGAAUAACAUGAGGAUCACCCAUGUAUGGGAGAGAAGGCAGGUCGGAGGGCGGUCUGAGGAUAUUUAGACUCCU
apparent Kd [1]: 0.00896 µM | apparent Kd [2]: 0.00743 µM

GGGAUCAUCGGAGGAUAUCAUGUAGAUACAUGAGGAUCACCCAUGUCGAUGGAGACAUCGGAGAUUGAGAAGGCCGAUGAUCCG
apparent Kd [1]: 0.741 µM | apparent Kd [2]: 0.0289 µM

GGGAUGCUAGGAUAUACAUCGGGCUCCAGGAUGUUCCGGGAACAUGAGGAUCACCCAUGUAGAAGGAGCUAAAG
apparent Kd [3]: 0.0679 µM | apparent Kd [4]: 0.0535 µM

GGGCCCGGUGUGAGGAUAUGCCCGGGUAAAUUUGGGCAGAAGGCACAUGAGGAUCACCCAUGUAAGCCGGGUUU
apparent Kd [3]: 0.0148 µM | apparent Kd [4]: 0.0129 µM

GGGCGUAAUACAUGAGGAUCACCCAUGUCAGAAAGGGUAAUCAGAAGGUACUAUUAGAGAAAGAGUAAGGAUAUGAAUACGCCC
apparent Kd [1]: 0.876 µM | apparent Kd [2]: 0.169 µM

GGGUACAUCGGAGGAUAUCAUGUAAAUACAUGAGGAUCACCCAUGUCGAUGGAGACAUCGGAGAUCGAGAAGGCCGAUGUACCG
apparent Kd [1]: 0.168 µM | apparent Kd [2]: 0.294 µM

GGGUACAUCGGAGGAUAUCAUGUAAAUACAUGAGGAUCACCCAUGUCGAUGGAGACAUCGGAGAUUGAGAAGGCCAAUGUACCG
apparent Kd [1]: 0.18 µM | apparent Kd [2]: 0.00876 µM

GGGUACAUCGGAGGAUAUCAUGUAAAUACAUGAGGAUCACCCAUGUCGAUGGAGACAUCGGAGAUUGAGAAGGCCGACGUACCG
apparent Kd [1]: 0.187 µM | apparent Kd [2]: 0.00915 µM

GGGUACAUCGGAGGAUAUCAUGUAAAUACAUGAGGAUCACCCAUGUCGAUGGAGACAUCGGAGAUUGAGAAGGCCGAUGAACCG
apparent Kd [1]: 0.165 µM | apparent Kd [2]: 0.00852 µM

GGGUACAUCGGAGGAUAUCAUGUAAAUACAUGAGGAUCACCCAUGUCGAUGGAGACAUCGGAGAUUGAGAAGGCCGAUGUACCU
apparent Kd [1]: 0.152 µM | apparent Kd [2]: 0.00875 µM

GGGUACAUCGGAGGAUAUCAUGUAAAUACAUGAGGAUCACCCAUGUCGAUGGAGACAUCGGAGAUUGAGAAGGCCGAUGUAGCG
apparent Kd [1]: 0.19 µM | apparent Kd [2]: 0.00912 µM

GGGUACAUCGGAGGAUAUCAUGUAAAUACAUGAGGAUCACCCAUGUCGAUGGAGGCAUCGGAGAUUGAGAAGGCCGAUGUACCG
apparent Kd [1]: 0.566 µM | apparent Kd [2]: 0.0176 µM

GGGUACAUCGGAGGAUAUCAUGUAAAUACAUGAGGAUCACCCAUGUUGAUGGAGACAUCGGAGAUUGAGAAGGCCGAUGUACCG
apparent Kd [1]: 0.0419 µM | apparent Kd [2]: 0.00603 µM

GGGUACAUCGGAGGAUAUCAUGUAACUACAUGAGGAUCACCCAUGUCGAUGGAGACAUCGGAGAUUGAGAAGGCCGAUGUACCG
apparent Kd [1]: 0.261 µM | apparent Kd [2]: 0.0101 µM

GGGUACAUCGGAGGAUAUCCUGUAAAUACAUGAGGAUCACCCAUGUCGAUGGAGACAUCGGAGAUUGAGAAGGCCGAUGUACCG
apparent Kd [1]: 0.035 µM | apparent Kd [2]: 0.00674 µM

GGGUCAACAUGAGGAUCACCCAUGUAGGAUAUCGCUAUUGUAAUCAUGAAACAUGAUUACAAUAGCGAGAAGGACAUAUGUCCC
apparent Kd [3]: 0.009 µM | apparent Kd [4]: 0.0118 µM

GGGUGCCCUGCAGAAGCGACAUGAGGAUCACCCAUGUAACGUAGAAGGGCCCGGAACUAAGGUGGGCAGGAUAUACUGUUAGGU
apparent Kd [3]: 0.00676 µM

GGGUUCAUGUAAGGAUAUGUAUUGUUAAUCGGAGCAGAAGGUACAUGAGGAUCACCCAUGUCAACCUAGAGCAGGGCUUCUUAA
apparent Kd [3]: 0.0237 µM | apparent Kd [4]: 0.0452 µM
